Assay results pooled from the literature.
Lines come from different studies, so protocols differ.
Observed: metabolic stability
Host: human
Matrix: liver microsomes

Cc1cc(Nc2ccc(S(F)(F)(F)(F)F)cc2)n2ccnc2n1 — microsomal CLint: 7.1 µL/min/mg
N#CC1CCN(c2nc(-c3ccccn3)nc3ccccc23)CC1 — microsomal CLint: 45 µL/min/mg
C=CCn1c(=O)c2cnc(Nc3ccc(N4CCN(C)CC4)cc3)nc2n1-c1cccc(C(C)(C)O)n1 — microsomal CLint: 17 µL/min/mg
COc1cc2[nH]c(C)c(-c3ccc(OC(C)C)cc3)c(=O)c2cc1Cl — microsomal CLint (1 µM): 8 µL/min/mg
CCOc1ccc2ccc(=O)oc2c1 — microsomal CLint (1 µM, pH 7.4): 146 µL/min/mg
Fc1ccc(Nc2c(-c3ncccc3F)nc3ccccn23)cc1 — microsomal CLint (3 µM, pH 7.4): 86 µL/min/mg
CCC(F)(F)c1nc2nc(C)cc(Nc3ccc(S(F)(F)(F)(F)F)cc3)n2n1 — microsomal CLint (1 µM, pH 7.4): < 6 µL/min/mg
O=S(=O)(c1ccc(-c2ccc3nccc(Nc4cccnc4)c3c2)cc1)N1CCOCC1 — microsomal CLint: 86.3 µL/min/mg
O=c1[nH]c(=S)n(Cc2ccc(Cl)cc2CNCC(F)(F)F)c2cc[nH]c12 — microsomal CLint: 8.2 µL/min/mg
FC(F)(F)c1cccc(Nc2c(-c3ccccn3)nc3ccccn23)c1 — microsomal CLint (3 µM, pH 7.4): 59 µL/min/mg
O=C(N[C@H](Cc1ccccc1)C(=O)Nc1ccccc1N1CCOCC1)c1cccs1 — microsomal CLint (2 µM, 40 min, pH 7.4): 1370 µL/min/mg
CCC(F)(F)c1nc2nc(C)cc(Nc3ccc(C(F)(F)F)cc3)n2n1 — microsomal CLint (1 µM, pH 7.4): < 6 µL/min/mg
COc1cc2[nH]c(C)c(-c3ccoc3)c(=O)c2cc1Cl — microsomal CLint (1 µM): 93 µL/min/mg
Cn1cnc(-c2nc3ccccn3c2Nc2ccc(F)cc2)c1 — microsomal CLint (3 µM, pH 7.4): 17 µL/min/mg
c1ccc(-c2nc(N3CCOCC3)c3ccccc3n2)nc1 — microsomal CLint: 58 µL/min/mg
COc1ccc(Nc2ccnc3ccc(-c4ccc(S(=O)(=O)N5CCOCC5)cc4)cc23)cc1Cl — microsomal CLint: 102 µL/min/mg
Fc1ccc(Nc2c(-c3ccccn3)nc3ccccn23)nc1 — microsomal CLint (3 µM, pH 7.4): 44 µL/min/mg
COc1cc2[nH]c(C)c(-c3ccc(CO)cc3)c(=O)c2cc1Cl — microsomal CLint (1 µM): < 7 µL/min/mg
c1ccc(-c2nc(N3CCCC(c4ccccn4)C3)c3ccccc3n2)nc1 (stereo not shown) — microsomal CLint: 113 µL/min/mg
COc1cc2[nH]c(C)c(-c3ccco3)c(=O)c2cc1Cl — microsomal CLint (1 µM): 59 µL/min/mg
Cc1cc(NC(=O)Nc2ccc3c(c2)OC(F)(F)O3)cc(C(F)(F)F)n1 — microsomal CLint: < 7 µL/min/mg
COc1cc2[nH]c(C)c(-c3ccc(O)cc3)c(=O)c2cc1Cl — microsomal CLint (1 µM): < 7 µL/min/mg
Fc1ccc(Nc2c(-c3cc(Cl)ccn3)nc3ccccn23)cc1 — microsomal CLint (3 µM, pH 7.4): 160 µL/min/mg
CS(=O)(=O)c1ccc(-c2cnc(N)c(-c3ccc(C(F)(F)F)nc3)c2)cc1 — microsomal CLint (1 µM): < 11.6 µL/min/mg
C[C@@H](C(=O)NC1Cc2ccccc2C1)c1ccccc1 — microsomal CLint (1 µM, 1 h): 105 µL/min/mg
CCOC(=O)c1c(-c2cccc(Br)c2)[nH]c2cc(OC)c(F)cc2c1=O — microsomal CLint (19.8 µM, pH 7.4): < 4 µL/min/mg
c1ccc(CN2CCN(c3nc(-c4ccccn4)nc4ccccc34)CC2)cc1 — microsomal CLint: 136 µL/min/mg
Cc1cc(Nc2ccnc3ccc(-c4ccc(S(=O)(=O)N5CCOCC5)cc4)cc23)sn1 — microsomal CLint: 115 µL/min/mg
N#Cc1cccc(-c2nc(N3CCC(c4ccccn4)C3)c3ccccc3n2)c1 (stereo not shown) — microsomal CLint: 261 µL/min/mg
COc1cc2[nH]c(C)c(-c3cccc(CO)c3)c(=O)c2cc1Cl — microsomal CLint (1 µM): < 7 µL/min/mg
O=S(=O)(c1ccc(-c2ccc3nccc(Nc4ncc(Cl)cn4)c3c2)cc1)N1CCOCC1 — microsomal CLint: 113 µL/min/mg
COc1ccn2c(Nc3ccccc3F)c(-c3ccncn3)nc2c1 — microsomal CLint (3 µM, pH 7.4): 120 µL/min/mg
COc1ccc(Nc2ccnc3ccc(-c4ccc(S(=O)(=O)N5CCOCC5)cc4)cc23)cc1C — microsomal CLint: 131 µL/min/mg
c1ccc(-c2nc(N3CCc4cccnc4C3)c3ccccc3n2)nc1 — microsomal CLint: 64 µL/min/mg
COc1ccc(-c2nc3ccccn3c2N(C)c2ccc(F)cc2)nc1 — microsomal CLint (3 µM, pH 7.4): 93 µL/min/mg
CCn1cnc2c(N3CCC(c4ccccn4)C3)nc(-c3ccccn3)nc21 (stereo not shown) — microsomal CLint: 42 µL/min/mg
CCc1nnc(Nc2ccnc3ccc(-c4ccc(S(=O)(=O)N5CCOCC5)cc4)cc23)s1 — microsomal CLint: 59.3 µL/min/mg
C[S+]([O-])c1ccc(-c2c(-c3ccccn3)nc3n2CCC3)cc1 (stereo not shown) — microsomal CLint (3 µM, pH 7.4): < 3 µL/min/mg
Cc1cccnc1CNc1nc(-c2ccccn2)nc2ccccc12 — microsomal CLint: 64 µL/min/mg
COc1cc2[nH]c(C)c(-c3c(C)noc3C)c(=O)c2cc1Cl — microsomal CLint (1 µM): < 7 µL/min/mg
